Compound activity (PubChem BioAssay)
A selection follows.
Apaf-1 act – activators of human Apaf-1 apoptosome, primary screen, biochemical, DEVD-Rh110 fluorescence, uHTS | Apoptotic protease-activating factor 1 (Homo sapiens), O14727 | Apaf-1 apoptosome caspase-3 activation; stronger effect = lower value | activity change, negative = activation, % at 20 µM | 330,000 compounds, 0.31% hits | AID 489031, 2010;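 active means activity change at or below -40% at 20 µM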
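system = biochemical Apaf-1 apoptosome reconstitution | buffer or medium = 20 mM HEPES pH 7.5 with CHAPS, BSA | also added = dATP and cytochrome c as apoptosome triggers, (Z-DEVD)2-Rh110 substrate | incubation = 30 min compound preincubation and 50 min reaction, both room temperature | measured by = fluorescence, 540 nm emission, 480 nm excitation | read-out basis = Caspase-3 cleavage activity downstream of Apaf-1 activation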
Rh110 act interf – Rh110 fluorescence interference by putative Apaf-1 activators, confirmation, artefact control for Apaf-1 activator project, biochemical, 20 µM; shares compounds with Apaf-1 act; quenched caspase reaction, Ex480/Em540; fluorescence interference (activity change), % at 20 µM, hits read low; 980 tested, under 10 active; AID 504616, 2011;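 active means mean activity change at or below -40% when tested at 20 µM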
Apaf-1 act conf – Apaf-1 activators, single-dose retest, confirmation, biochemical, fluorescence, DEVD-Rh110, 20 µM. reconstituted apoptosome caspase-3 activity; stronger effect = lower value. shares compounds with Apaf-1 act. 980 compounds, 5% hits. AID 504617, 2011. activity change, negative = activation, % at 20 µM;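 active means mean activity change at or below -40%, meaning activation of 40% or more, at 20 µM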
Fluor interf act – fluorescence interference of Apaf-1 activator hits, dose response, artefact control for Apaf-1 activator project; shares compounds with Apaf-1 act; fluorescence interference counterscreen, Apaf-1 activator assay; EC50, µM; 55 tested, under 10 active; AID 588592, 2011; call rule not given here
Large screens that a line does not name were inactive (follow-up assays come after a bar, where shown).

O=C(Nc1ccc(Cl)c(Cl)c1)Nc1nc(-c2ccccc2)cs1	Apaf-1 act -366.0 | Rh110 act interf inactive | Apaf-1 act conf inactive
Cn1c(CCN2CCCCC2)nc2cc(NC(=O)COc3ccccc3)ccc21	none
COc1ccc(C(CNC(=O)COc2c(C)cc(C)cc2C)N2CCOCC2)cc1 (centres undefined)	none
COC(=O)c1ccc(-c2ccc(C(c3c(C)[nH][nH]c3=O)c3c(C)[nH][nH]c3=O)o2)cc1	none
O=C1C(=O)c2c(C(=O)c3ccccc3)coc2-c2ccccc21	none
CCOc1ccc(NC(=O)CN(C)C(=O)c2ccccc2OCc2cccc(C)c2)cc1OCC	none
C#CCOCCOCCOCCNc1nc(N2CCN(C(=O)CCCCCCCCCCNC(=O)[C@H]([C@@H](C)CC)n3cc(CCCCN=C(N)N)nn3)CC2)nc(N2CCN(C(=O)CCCCCCCCCCNC(=O)[C@H](CCCN=C(N)N)n3cc(C[C@@H](C)CC)nn3)CC2)n1	none
COc1ccc2cnn(-c3ccc(OC(F)(F)F)cc3)c(=O)c2c1OC	Apaf-1 act -49.3 | Rh110 act interf inactive | Apaf-1 act conf inactive
Cc1c(C)n(CCC(=O)O)c2ccccc12	Apaf-1 act -70 | Rh110 act interf inactive | Apaf-1 act conf inactive
COc1ccc(NC(=O)CSc2nc3c(c(-c4cccs4)c2C#N)CN(C)CC3)cc1OC	none
NC1=NC[C@H](Cc2ccc(O)cc2)N1CCCCC1CCCCC1	none
Brc1ccc(-c2cn3nc4c(nc3n2)CCCC4)cc1	none
COc1ccc(N2C(=O)CCC(C(=O)O)C2c2ccccc2OC)cc1 (centres undefined)	Apaf-1 act -172 | Rh110 act interf inactive | Apaf-1 act conf inactive
CC1Cc2ccccc2N1CC(=O)Nc1ccc(S(=O)(=O)N(C)C)cc1 (centres undefined)	Apaf-1 act -444 | Rh110 act interf inactive | Apaf-1 act conf inactive
CC(C)OP(=O)(OC(C)C)C(Nc1ccccn1)c1ccc(F)cc1 (centres undefined)	none
Cn1ccc2cc3c(cc21)CCN3C(=O)Nc1cccnc1	none
Cc1cc(OC(=O)c2ccccc2)n(CCC#N)n1	none
CSCCC(NC(=O)c1ccco1)C(=O)N1CCCC(C(F)(F)F)C1 (centres undefined)	Apaf-1 act -394 | Rh110 act interf inactive | Apaf-1 act conf inactive
CC(=O)Nc1ccc(S(=O)(=O)Nc2nc3ccccc3nc2Nc2ccc(C(=O)O)c(O)c2)cc1	none
Cc1ccc(OCCNC(=O)CCNS(=O)(=O)c2ccc(C)cc2)cc1	Apaf-1 act -605.3 | Rh110 act interf inactive | Apaf-1 act conf inactive
O=C(Nc1ccccc1C(=O)N1CCN(Cc2ccccc2)CC1)c1ccccc1	Apaf-1 act -95 | Rh110 act interf inactive | Apaf-1 act conf inactive
COc1ccc(CN(C)C(=O)Cc2ccc(OC)c(S(=O)(=O)N3CCOCC3)c2)cc1OC	none
COc1ccc(-c2cc(C)no2)cc1S(=O)(=O)N1CCOc2ccccc21	Apaf-1 act -425 | Rh110 act interf inactive | Apaf-1 act conf inactive
NC(=O)OCC(COC(N)=O)c1ccccc1	none
Cc1ccc(C)c2[nH]c(=O)c(C(c3nnnn3Cc3ccco3)N3CCc4ccccc4C3)cc12 (centres undefined)	none
Oc1ccc(NCc2cccc(OCc3ccccc3)c2)cc1	none
CC1CN(C(=O)c2cccc(S(=O)(=O)NCc3ccccc3)c2)CC(C)O1 (centres undefined)	none
O=[N+]([O-])c1cc(Br)c(O)c(C=Nc2ccc(N3CCOCC3)cc2)c1	none
C=CCC[C@@H](Cc1ccc(F)cc1)C(=O)OC[C@@H]1CCCN1C(=O)[C@H](CC=C)CC(=O)N[C@H](CO)Cc1ccccc1	none
COc1ccc(/C=C2\SC(=S)N(CCC(=O)Nc3ccc(C(=O)O)cc3)C2=O)cc1OC	Apaf-1 act -364 | Rh110 act interf inactive | Apaf-1 act conf -133 | Fluor interf act inactive
CCN(CC(=O)Nc1ccc2c(c1)OCCO2)S(=O)(=O)c1ccc(C)cc1	Apaf-1 act -78 | Rh110 act interf inactive | Apaf-1 act conf inactive
CCN(c1ccccc1)S(=O)(=O)c1ccc(Cl)c(NC(=O)Nc2ccc(Cl)cc2C#N)c1	none
Cc1cc2cc(CNC(=O)Nc3cccc(Cl)c3)ccc2n1C	none
COc1cc(-c2nc(C(=O)NC3CCN(Cc4ccccc4)CC3)cc3c2[nH]c2ccccc23)cc(OC)c1OC	none
COc1cccc(OCC(O)CN2CCN(c3ccccc3)CC2)c1 (centres undefined)	none
CC(C)Cn1c(N)c(C(=O)COC(=O)C2CCCCC2)c(=O)n(C)c1=O	none
O=C1NC2=C(CCc3ccccc32)C(c2ccc(Br)cc2)N1 (centres undefined)	none
CN1CCN(C2=C(NS(=O)(=O)c3ccccc3)C(=O)c3ccccc3C2=O)CC1	none
C=CCn1c(N)c(C(=O)OC(C)(C)C)c2nc3ccccc3nc21	none
CC(=O)N(C1=C(Cl)C(=O)c2ccccc2C1=O)C1CCCCC1	none
CN(CC(=O)Nc1ccccc1N1CCOCC1)CC(=O)Nc1ccc(F)c(F)c1F	Apaf-1 act -72 | Rh110 act interf inactive | Apaf-1 act conf inactive
CC1CC(C)(C)NC(=O)O1 (centres undefined)	Apaf-1 act -88.4 | Rh110 act interf inactive | Apaf-1 act conf inactive
Cc1nc(Nc2cnc(/C=C/c3cc(C(=O)Nc4cccc(C(F)(F)F)c4)ccc3C)cn2)cc(N2CCNCC2)n1	none
CC1=NN(c2ccc(Cl)cc2)C(=O)C1C(c1ccccc1O)c1c(C)[nH]n(-c2ccc(Cl)cc2)c1=O (centres undefined)	none
CC(C)CC(=O)NC(=S)Nc1ccccc1F	Apaf-1 act -80 | Rh110 act interf inactive | Apaf-1 act conf inactive
CCC(CO)Oc1cc(NCc2ccc(C)cc2)c2ncn(C(C)C)c2c1 (centres undefined)	none
COC(=O)c1ccccc1N/C=C1\CCc2c(c(C)nn2-c2ccccn2)C1=O	none
Cc1ccc(NC(=S)Nc2cccc3ccccc23)cc1F	none
COCCN(CCOC)Cc1c(O)ccc2c3c(c(=O)oc12)CCC3	Apaf-1 act -336 | Rh110 act interf inactive | Apaf-1 act conf inactive
C#CCOCCOCCOCCNc1nc(N2CCN(C(=O)CCCCCCCCCCNC(=O)Cn3cc(CCCCCN)nn3)CC2)nc(N2CCN(C(=O)CCCCCCCCCCNC(=O)Cn3cc(CCCCCN)nn3)CC2)n1	none
CCOC(=O)N1CCN(C2=C(NS(=O)(=O)c3ccccc3)C(=O)c3ccccc3C2=O)CC1	none
O=C1c2cc(F)ccc2-n2c1nc1ccccc1c2=O	none
COc1ccccc1CNS(=O)(=O)c1ccc(-c2cc(C)no2)cc1	none
